Screens deposited in PubChem by The Scripps Research Institute Molecular Screening Center.
Shown are actives, neighbours in structure and some others; about 2.3% of the full set was active somewhere.
MC4R antagonist = blocks human MC4R cAMP signaling; P32245; MC4R-expressing cells, MTII-stimulated cAMP, LANCE TR-FRET; inhibition, % at 6.5 µM; 360,000 tested, 0.48% active; AID 540295;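 active means inhibition above its plate's cutoff, the mean of tested wells on that plate plus 3 SD, cut at about 29% in these data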
Target sequence (P32245 whole entry, looked up): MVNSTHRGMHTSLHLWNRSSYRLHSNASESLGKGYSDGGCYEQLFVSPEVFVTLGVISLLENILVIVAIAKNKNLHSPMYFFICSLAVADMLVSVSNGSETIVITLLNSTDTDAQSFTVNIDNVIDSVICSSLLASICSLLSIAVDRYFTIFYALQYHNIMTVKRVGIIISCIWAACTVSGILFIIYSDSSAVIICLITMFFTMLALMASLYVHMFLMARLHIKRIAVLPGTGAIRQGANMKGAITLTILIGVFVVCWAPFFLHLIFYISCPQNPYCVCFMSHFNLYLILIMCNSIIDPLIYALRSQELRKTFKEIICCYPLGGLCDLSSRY
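System: U2OS cells stably expressing human melanocortin 4 receptor (MC4R). Reagent: Melanotan II challenge after compound preincubation. Doses: 6.5 µM. Times: 30-min compound, 1-h challenge, 1-h detection, room temperature. Measured by: TR-FRET with Eu-cAMP and labeled anti-cAMP, 671 nm. Replicates: singlicate.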
MsrA inh = inhibits bovine methionine sulfoxide reductase A; purified bovine MsrA, absorbance read-out; inhibition, % at 15.5 µM; 360,000 tested, 0.75% active; AID 651718
MC4R barr agon = activates human MC4R beta-arrestin recruitment. U2OS MC4R beta-arrestin complementation, luminescence; percent of melanotan II response, DMSO zero. AID 540308. 360,000 tested, 0.98% active. P32245. activation, % at 8.9 µM;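 active means activation above a per-plate cutoff, the mean activation of sample wells on that plate plus 3 SD, cut at about 8% in these data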
MsrA act = activators of bovine methionine sulfoxide reductase A | purified bovine MsrA, absorbance read-out | activation, % at 10.6 µM | 360,000 tested, 0.3% active | AID 602163; in the data active means activation above about 7.5%
MsrA act confirm = confirmation of bovine methionine sulfoxide reductase A activators. purified bovine MsrA, absorbance read-out. activation, % at 10.6 µM. shares compounds with MsrA act. 1,000 tested, 12% active; in the data active means activation above about 4%;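 further: enzyme coupled to thioredoxin and thioredoxin reductase with NADPH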
MsrA conf = bovine MsrA inhibition, confirmed; shares compounds with MsrA inh; purified bovine MsrA, absorbance read-out; 2,300 tested, 41% active; inhibition, % at 15.5 µM; AID 651822;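 further: coupled to thioredoxin reductase with NADPH and selenocystamine and DMSO as substrate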
A number is an active result; . = inactive; / = no result shown. Unless noted, no stated cut-off is given here; in the data, active means inhibition above about 4.5%; inactive means the rest.

SMILES | MC4R antagonist | MsrA inh | MC4R barr agon | MsrA act | MsrA act confirm | others
COc1ccc(Nc2ccc(C(F)(F)F)cc2[N+](=O)[O-])cn1 | . | 23.6 | . | 13.4 | . | MsrA conf=18.2
COc1ccc2cc3cc(C(=O)NCc4ccco4)oc3nc2c1 | . | 4.8 | . | . | / | MsrA conf=.
O=C(CCN1C(=O)S/C(=C/c2ccccc2)C1=O)Nc1ccc(C(=O)O)c(O)c1 | . | 5.7 | . | . | / | MsrA conf=.
Cc1ccc(CC2C(=O)N(c3ncccn3)C(=O)C2C)cc1 (stereo unspecified) | . | . | . | 20 | .
COc1ccc2cc3cc(C(=O)NCc4ccccn4)oc3nc2c1 | . | 8.0 | . | . | / | MsrA conf=5.6
O=[N+]([O-])c1cc(-c2nc(-c3ccncc3)no2)cc([N+](=O)[O-])c1 | . | . | . | . | /
CC1(c2nnc(Cc3ccccc3)o2)CC(c2ccc(Br)cc2)=NO1 (stereo unspecified) | . | . | . | . | /
Cn1c(SCC(=O)c2ccccc2)nnc1-c1ccncc1 | . | . | . | . | /
O=C(CSc1nc2ccccc2c(=O)n1-c1ccc(Cl)cc1)N/N=C/C=C/c1ccccc1[N+](=O)[O-] | . | . | . | 8.1 | .
Cc1ccc(Nc2n[nH]c(=S)s2)cc1C | . | . | . | 7.8 | .
O=C(O)CSc1cc(NS(=O)(=O)c2ccc(Cl)cc2)c2ccccc2c1O | . | 9.5 | . | 7.8 | . | MsrA conf=.
CCOc1ccc2nc(NC(=O)CS(=O)(=O)c3ccccc3)sc2c1 | . | . | . | . | /
CCCC/C(O)=C1\C(=O)CC(C)(C)CC1=Nc1ccccc1OC | . | . | . | 8.7 | .
Cc1cc(NC(=O)CCN2C(=O)/C(=C\c3ccccc3)SC2=S)no1 | . | . | . | . | /
O=C(NCc1ccccc1Cl)[C@H]1CCCN1C(=O)[C@H]1CCCN1C(=O)c1cccs1 | / | . | / | 9.2 | .
Cc1ccc(C)c(CN2C(=O)CSc3ccc(C(=O)NCC(C)CN4CCC(C)CC4)cc32)c1 (stereo unspecified) | . | . | . | . | /
Cc1cc(NC(=O)COC(=O)c2ccccc2O)no1 | . | . | . | . | /
CN(CCOc1ccccc1)C(=O)CCc1c[nH]c2ccccc12 | . | . | . | . | /
O=[N+]([O-])c1cc([N+](=O)[O-])c(N2CCOCC2)cc1NCc1ccccc1 | . | 36 | . | . | / | MsrA conf=36
O=C(NC1CC1)c1ccc(NS(=O)(=O)c2ccc(F)cc2)cc1 | . | . | . | 11 | .
CC(=O)C1=C(O)C(=O)N(Cc2cccnc2)C1c1ccccc1 (stereo unspecified) | . | 6.4 | . | . | / | MsrA conf=.
Cc1ccc(-n2ncc3c(N4CCN(c5ccccc5)CC4)ncnc32)c(C)c1 | . | . | . | . | /
O=C(COC(=O)c1ccc([N+](=O)[O-])s1)NCc1ccc(F)cc1 | . | . | . | 26.4 | 21.9
Cc1cc(C(=O)O)ccc1-c1ccc(/C=N/n2cnnc2)o1 | . | 9.2 | . | 8.4 | . | MsrA conf=6.5
O=C1C(Cl)=C(Nc2ccc(O)cc2)C(=O)c2ccccc21 | . | 17.4 | . | 9.2 | 7.0 | MsrA conf=12.0
SMILES | MC4R antagonist | MsrA inh | MC4R barr agon | MsrA act | MsrA act confirm | others
Cc1nn(C)c(Sc2ccccc2N)c1[N+](=O)[O-] | . | . | . | 8.0 | .
Cc1ccc(SC(C)C(=O)Nc2ccccc2C(=O)N2CCOCC2)cc1 (stereo unspecified) | . | . | . | . | /
CCS(=O)(=O)N1CCN(c2ccc([N+](=O)[O-])c(NCc3cccnc3)c2)CC1 | . | 5.4 | . | . | / | MsrA conf=.
Nc1nnn(CC(=O)N/N=C/c2ccco2)n1 | . | . | . | . | /
CC1=C(C(=O)OC2CCCCCCC2)C(c2cccc(O)c2)NC(=O)N1 (stereo unspecified) | . | . | . | 8.9 | .
CCOc1ccccc1NC(=O)COC(=O)CN(C)S(=O)(=O)c1ccc(C)cc1 | . | . | . | . | /
CCOC(=O)CCc1c(C)c2ccc(OCc3nn[nH]n3)cc2oc1=O | . | . | . | . | /
CCCCCCCNC(=O)C1(CC2CC(c3ccc(Cl)cc3)=NO2)CCN(C(=O)Cc2ccc(F)cc2)CC1 (stereo unspecified) | . | . | . | . | /
Cc1ccc(C(=O)CCC(=O)N2CCN(c3ccc(F)cc3)CC2)cc1 | . | . | . | . | /
Cc1ccc(C2(C)NC(=O)N(CC(=O)Nc3ccc4c(c3)OCO4)C2=O)cc1 (stereo unspecified) | . | . | . | 11 | .
COc1ccccc1N1C(=O)c2ccccc2NC1c1ccncc1 (stereo unspecified) | . | . | . | . | /
CC(=O)N1CCCN(Cc2cn(-c3cc(C)ccc3C)nc2-c2ccccc2)CC1 | . | 5.0 | . | . | / | MsrA conf=.
COc1ccccc1N1C(=O)CCC1(C#N)c1ccc(Br)cc1 (stereo unspecified) | . | . | . | . | /
CC(=O)c1ccc(NC(=O)c2ccc([N+](=O)[O-])o2)cc1 | . | 10.8 | . | 9.1 | . | MsrA conf=5.7
O=C(COC(=O)c1ccc([N+](=O)[O-])s1)NC(=O)NCc1ccccc1 | . | . | . | 15.3 | .
O=c1[nH]cnc2cc(-c3ccc(Br)cc3)sc12 | . | . | . | . | /
Cc1ccc(C(=O)NC(=S)NNC(=O)CC#N)cc1 | . | . | . | 7.8 | 4.1
COc1cccc(CNC(=O)c2cc3oc4ccccc4c3n2C)c1OC | . | . | . | . | /
COc1cc(/C=N/NC(=O)c2cc(C3CC3)[nH]n2)ccc1O | . | 5.2 | . | . | / | MsrA conf=.
CCOC(=O)c1cc2nc(OCC)nc(OCC)c2[nH]1 | . | . | . | 8.7 | .
Cc1cc(C)c(S(=O)(=O)N/N=C/c2ccc3c(c2)OCO3)c(C)c1 | . | . | . | . | /
COc1cccc(NC(=S)NC(=O)Cc2ccccc2)c1 | . | . | . | . | /
O=C(Nc1nc2ccccc2[nH]1)c1ccc(S(=O)(=O)N2CCOCC2)cc1 | . | . | . | . | /
CC(=O)Nc1nnc(SCC(=O)NC2CC2)s1 | . | . | . | . | /
COc1ccc(/C=N/NC2=NS(=O)(=O)c3ccccc32)cc1OC(C)=O | . | 5.4 | . | 14.7 | . | MsrA conf=.
SMILES | MC4R antagonist | MsrA inh | MC4R barr agon | MsrA act | MsrA act confirm | others
Cc1cccc(N=C2C(=O)Nc3c(Cl)cccc32)c1 | . | . | . | . | /
Cc1ccc(NC(=O)c2ccccc2CCc2ccccc2)c(C)c1 | . | . | . | . | /
CCOC(=O)C1CCCN(C(=O)CCCn2nnnc2CN2CCOCC2)C1 (stereo unspecified) | . | . | . | 15.3 | .
CCCc1cc(=O)[nH]c(SCC(=O)c2ccc3c(c2)NC(=O)CO3)n1 | . | . | . | . | /
COc1ccc(N(Cc2cc3ccccc3[nH]c2=O)C(=O)C2CCCO2)cc1 (stereo unspecified) | . | . | . | . | /
COC(=O)c1ccc(C2=NOC(C)(c3nnc(Cc4ccccc4)o3)C2)cc1 (stereo unspecified) | . | . | . | 8.9 | .
O=C(COC(=O)c1ccc([N+](=O)[O-])s1)c1ccc[nH]1 | . | . | . | 26.7 | 9.5
Cc1ccc(NC(=O)CCn2cnc3ccccc3c2=O)cc1 | . | . | . | . | /
CC(NC(=O)COC(=O)c1ccc([N+](=O)[O-])s1)c1ccccc1 (stereo unspecified) | . | . | . | . | /
O=C(NCc1cccnc1)C(=O)NCC1OCCN1S(=O)(=O)c1ccc(F)cc1 (stereo unspecified) | . | . | . | 8.4 | .
